This is a sample that favours compounds with a hit; in the whole collection about 2.6% have one here.
MC4R antagonist = antagonists of human melanocortin 4 receptor (MC4R); P32245; MC4R-expressing cells, MTII-stimulated cAMP, LANCE TR-FRET; inhibition, % at 6.5 µM; actives 0.48% (n = 360,000);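 active means inhibition above its plate's cutoff, the mean of tested wells on that plate plus 3 SD, cut at about 29% in these data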;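 further: 0% = Melanotan II alone and 100% = Melanotan II plus saturating MCL0020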
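System – human MC4R-expressing U2OS cells · Also added – Melanotan II · Dosing – one concentration, 6.5 µM nominal · Timing – 30-min compound, 1-h challenge, 1-h detection, room temperature · Measured by – Eu-cAMP/anti-cAMP TR-FRET, emission 671 nm · Replicates – singlicate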
T cell HTS = T cell immune modulation candidate; 2C CD8+ T cell-vesicle binding, flow cytometry; stronger effect = lower value; response (vesicle binding), % at 7 µM; actives 0.068% (n = 330,000); AID 2052;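 active means response, share of CD8 T cells binding vesicles, and their 90th percentile fluorescence all below set limits, cut at about 80% in these data, passing the limit was not always enough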;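 further: values below 100% mean blocked vesicle binding to the CD8+ T cells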
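Incubation: binding step 1.5 h, 37 °C, antibody labelling 20 min, ice; system: murine 2C transgenic CD8+ T lymphocytes; technique: cytometric PE anti-B7-1 and Alexa647 anti-CD8 signals after 1% paraformaldehyde fixation; also added: QL9-charged Drosophila Ld/ICAM-1/B7-1 vesicles; control set: naked versus QL9-loaded vesicles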
EP2 modulator = EP2 receptor (human) modulation; AID 940; actives 0.83% (n = 260,000); EP2-expressing cells, cAMP HTRF FRET, PGE2 co-stimulation; P43116; induction, % at 25 µM;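 active means compounds whose cAMP rise, as percent of the full-agonist control response, exceeds 60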;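 further: rat C6 glioma line stably carrying human EP2 under a CMV promoter; the protocol text gives 20 µM as final concentration; 100% = response of wells given 1 µM PGE2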
Granule exo inh = blocks lytic granule exocytosis; actives 0.66% (n = 360,000); TALL-104 LAMP-1 surface exposure, flow cytometry; cells stimulated with thapsigargin and PMA; AID 651702; inhibition, % at 10 µM;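 active means inhibition above about 55%, limit read from the data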
MC4R ag barr = activates human MC4R beta-arrestin recruitment; activation, % at 8.9 µM; P32245; U2OS MC4R beta-arrestin complementation, luminescence; percent of melanotan II response, DMSO zero; actives 0.98% (n = 360,000);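 active means activation above a per-plate cutoff, the mean activation of sample wells on that plate plus 3 SD, cut at about 8% in these data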
PGE2 EP2 inh = EP2 receptor (human) inhibition | actives 0.52% (n = 260,000) | inhibition, % at 25 µM | C6 glioma cells expressing human EP2, cAMP TR-FRET; cells stimulated with saturating PGE2;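 active means percent inhibition above 40 after rounding to a whole number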;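 further: rat C6 glioma host cells with rolipram phosphodiesterase inhibitor present; the protocol text gives 20 µM as final concentration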
MC4R barr conf = human MC4R beta-arrestin agonism confirmation; shares compounds with MC4R ag barr; U2OS MC4R beta-arrestin recruitment, luminescence; scaled DMSO 0%, Melanotan II 100%; activation, % at 8.9 µM; actives 31% (n = 2,400);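 active means mean activation across replicates above the hit cutoff set in the earlier primary screen, cut at about 8% in these data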
MOR-DOR barr ag = OPRM1-OPRD1 heterodimer agonism counter-screen | shares compounds with MC4R ag barr | AID 602194 | U2OS PathHunter beta-arrestin, beta-gal luminescence; percent of deltorphin B response, DMSO zero | activation, % at 9.2 µM | actives 5.8% (n = 2,400);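 active means mean activation across replicates exceeds the hit threshold derived in the earlier primary screen, cut at about 18% in these data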;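 further: 100% = deltorphin B at 0.9 µM final and 0% = DMSO alone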
Target sequence (P35372 whole entry, looked up): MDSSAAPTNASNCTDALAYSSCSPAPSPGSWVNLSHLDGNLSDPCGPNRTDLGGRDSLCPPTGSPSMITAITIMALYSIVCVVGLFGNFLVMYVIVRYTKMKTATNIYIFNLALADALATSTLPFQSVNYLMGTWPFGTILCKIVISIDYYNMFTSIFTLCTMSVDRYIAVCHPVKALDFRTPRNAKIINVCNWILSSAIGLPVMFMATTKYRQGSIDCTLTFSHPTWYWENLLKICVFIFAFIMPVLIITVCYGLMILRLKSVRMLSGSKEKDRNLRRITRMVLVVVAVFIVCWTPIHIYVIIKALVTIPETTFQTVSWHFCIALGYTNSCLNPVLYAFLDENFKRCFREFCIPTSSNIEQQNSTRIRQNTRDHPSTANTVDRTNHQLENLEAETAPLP
Target sequence (P41143 whole entry, looked up): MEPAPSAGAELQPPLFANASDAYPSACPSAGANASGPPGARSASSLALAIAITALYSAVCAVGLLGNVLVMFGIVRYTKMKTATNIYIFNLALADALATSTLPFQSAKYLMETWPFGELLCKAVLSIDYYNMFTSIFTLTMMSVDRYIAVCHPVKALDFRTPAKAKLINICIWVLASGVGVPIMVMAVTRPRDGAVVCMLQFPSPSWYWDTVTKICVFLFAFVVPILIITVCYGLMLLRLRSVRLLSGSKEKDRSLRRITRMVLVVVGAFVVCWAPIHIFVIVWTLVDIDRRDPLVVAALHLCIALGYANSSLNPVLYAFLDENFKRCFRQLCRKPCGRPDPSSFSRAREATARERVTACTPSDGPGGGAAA
* = called active by the depositor.

For NC(Cc1ccc(C(F)(F)F)cc1)c1csc(Nc2cc(NCc3ccco3)ncn2)n1 (stereo not drawn) the results were MC4R antagonist 8, Granule exo inh 16, MC4R ag barr 12*, MC4R barr conf 43* and MOR-DOR barr ag 26*.
For O=C(C1CCCCC1)N1C[C@@H](n2cc(-c3ccc(F)cc3)nn2)[C@H](O)C[C@@H]1c1ccc(Cl)cc1 the results were MC4R antagonist 9, Granule exo inh 4, MC4R ag barr 12*, MC4R barr conf -2 and MOR-DOR barr ag 10.
COc1ccc(Cn2c(=S)[nH]c3ccccc3c2=O)cc1 was read as MC4R antagonist 1, T cell HTS 180, Granule exo inh -18, MC4R ag barr 11*, MC4R barr conf -3 and MOR-DOR barr ag 3.
Cc1ccc2nc(SCC(=O)c3c[nH]c4ccccc34)[nH]c2c1 was read as MC4R antagonist -2, T cell HTS 269, EP2 modulator -40, Granule exo inh 0, MC4R ag barr 12*, PGE2 EP2 inh 17, MC4R barr conf 5 and MOR-DOR barr ag 4.
Screening CC(C)CC(=O)OC1C(N2CCOCC2)c2c(ccc(/C=C/C(=O)N3CCOCC3)c2O)OC1(C)C (stereo not drawn) returned MC4R antagonist 1, T cell HTS 193, EP2 modulator 15, Granule exo inh 3, MC4R ag barr 12*, PGE2 EP2 inh 7, MC4R barr conf 5 and MOR-DOR barr ag 3.
`CCS(=O)(=O)N1Cc2ccccc2CC1C(=O)Nc1nc2ccccc2s1` (stereo not drawn) gave MC4R antagonist 2, T cell HTS 827, EP2 modulator -44, Granule exo inh 0, MC4R ag barr 6 and PGE2 EP2 inh 11.
For Cc1ccc(NS(=O)(=O)c2ccc(Br)cc2)nc1 the results were MC4R antagonist 4, T cell HTS 199, EP2 modulator 8, Granule exo inh 4, MC4R ag barr 0 and PGE2 EP2 inh 4.
`CSc1nc(N)nc(SCC(=O)c2ccc(C)cc2)c1C#N` gave MC4R antagonist -16, T cell HTS 346, EP2 modulator -13, Granule exo inh 1, MC4R ag barr 21*, PGE2 EP2 inh 16, MC4R barr conf 22* and MOR-DOR barr ag 4.
Screening CCCSc1nnc(CSc2nc(C)cc(C)n2)n1C returned MC4R antagonist 1, T cell HTS 319, EP2 modulator -4, Granule exo inh 4, MC4R ag barr 1 and PGE2 EP2 inh 5.
Screening COc1ccccc1OCC(=O)N(Cc1nnc(-c2ccccc2Cl)o1)C1CC1 returned MC4R antagonist 2, T cell HTS inactive, Granule exo inh 0 and MC4R ag barr -1.
`O=C(NCc1ccc(-c2csnn2)cc1)c1cccs1` gave MC4R antagonist 11, T cell HTS 121, EP2 modulator -4, Granule exo inh -1, MC4R ag barr 1 and PGE2 EP2 inh 12.
Cc1sc(NC(=O)Cn2c(=O)oc3ccccc32)nc1-c1ccc(Cl)cc1 was read as MC4R antagonist 0, T cell HTS 166, EP2 modulator 6, Granule exo inh -4, MC4R ag barr 13*, PGE2 EP2 inh 4, MC4R barr conf 3 and MOR-DOR barr ag 7.
Screening Cc1cccnc1C(c1ccc(F)cc1)N(C)C(=O)C1CCN(CCOc2ccc(Cl)cc2Cl)CC1 (stereo not drawn) returned MC4R antagonist 7, Granule exo inh 10, MC4R ag barr 11*, MC4R barr conf 18* and MOR-DOR barr ag 10.
`Cc1cc(C)cc(NC(=O)c2cccc3c2C(=O)N(C2CCCCC2)C3)c1` gave MC4R antagonist 8, T cell HTS 382, Granule exo inh 1 and MC4R ag barr -1.
For CNC(=O)/C(C#N)=C/c1ccc(-c2ccc(Cl)cc2)o1 the results were MC4R antagonist 5, T cell HTS 235, EP2 modulator -57, Granule exo inh -1, MC4R ag barr 14*, PGE2 EP2 inh 14, MC4R barr conf 41* and MOR-DOR barr ag 13.
Cc1noc(C)c1COC(=O)CCCNC(=O)c1ccc(Cl)cc1 was read as MC4R antagonist 5, T cell HTS 136, EP2 modulator 2, Granule exo inh -4, MC4R ag barr -2 and PGE2 EP2 inh 1.
Screening Cc1ccc(C(C)C)c(OCC(=O)Nc2sc3c(c2C#N)CC(C)(C)NC3(C)C)c1 returned MC4R antagonist 1, T cell HTS 242, Granule exo inh 29 and MC4R ag barr 4.
For Cc1cccc(C)c1NC(=O)c1cn(-c2ccccc2)nc1-c1ccccc1 the results were MC4R antagonist 20, T cell HTS 0, EP2 modulator 21, Granule exo inh 3, MC4R ag barr 9.9*, PGE2 EP2 inh 10, MC4R barr conf 1 and MOR-DOR barr ag 6.
`O=C(CSc1nnc(-c2ccncc2)o1)N(C1CCCCC1)C1CCCCC1` gave EP2 modulator 43 and PGE2 EP2 inh 12.
`c1ccc(C2(CN3CCNC[C@@H]3CC3CCCCC3)CC2)cc1` gave MC4R antagonist 2, T cell HTS 322, Granule exo inh -9 and MC4R ag barr 2.
CC1=C(SCc2ccccc2)C(=O)c2ccccc2C1=O was read as MC4R antagonist 8, Granule exo inh 1 and MC4R ag barr -2.
Screening COc1ccccc1COCC(O)CNCCc1ccc(C(F)(F)F)cc1 (stereo not drawn) returned MC4R antagonist 16, T cell HTS 139, Granule exo inh 20, MC4R ag barr 11*, MC4R barr conf 8 and MOR-DOR barr ag 9.
`Cc1ccc(N(CC(=O)NCCc2ccccc2)C(=O)c2csnn2)cc1` gave MC4R antagonist 18, T cell HTS 502, Granule exo inh 11 and MC4R ag barr 1.

Bioassay records deposited in PubChem by several laboratories.
